Assay [1] can be described thus: StAR promoter reporter inhibitors, counter-screen for LRH-1 inverse agonist project, cell-based, luminescence, high throughput (AID 651611; in the data active means inhibition above about 28%). The following applies: StAR promoter luciferase reporter counterscreen, at 3.6 µM, hits give high values.
The target in assay [2] is Nuclear receptor subfamily 5 group A member 2 (Homo sapiens) (UniProt O00482). Briefly: NR5A2 activity suppression in reporter cells – cell-based, luminescence, confirmation (AID 651613; in the data active means inhibition above about 42%;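 further: HEK293T cells co-transfected with LRH-1 and StAR promoter luciferase reporter; 0% = vehicle wells and 100% = parental cells lacking receptor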). The following applies: cell-based LRH-1 luciferase reporter, inverse agonism; at 3.6 µM; hits give high values. (A reporter such as luciferase makes a cellular process visible.)
Sequence of Nuclear receptor subfamily 5 group A member 2 (Homo sapiens) (O00482 whole entry, looked up): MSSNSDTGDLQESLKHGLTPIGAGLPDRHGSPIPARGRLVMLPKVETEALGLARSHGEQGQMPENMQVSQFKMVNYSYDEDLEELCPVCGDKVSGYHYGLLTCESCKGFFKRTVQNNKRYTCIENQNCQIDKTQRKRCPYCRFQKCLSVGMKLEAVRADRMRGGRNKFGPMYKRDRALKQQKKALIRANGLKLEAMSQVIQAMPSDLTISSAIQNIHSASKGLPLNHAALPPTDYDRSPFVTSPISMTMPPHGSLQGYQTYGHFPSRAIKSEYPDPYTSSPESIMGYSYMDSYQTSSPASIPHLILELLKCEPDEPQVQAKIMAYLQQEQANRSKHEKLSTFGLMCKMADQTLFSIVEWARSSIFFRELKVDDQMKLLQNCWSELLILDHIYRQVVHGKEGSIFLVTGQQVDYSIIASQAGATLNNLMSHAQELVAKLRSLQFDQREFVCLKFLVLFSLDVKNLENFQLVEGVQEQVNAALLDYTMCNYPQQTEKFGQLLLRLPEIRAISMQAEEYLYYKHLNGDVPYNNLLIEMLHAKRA
In assay [3] the target is Steroidogenic factor 1 (Homo sapiens) (UniProt Q13285). Briefly: inverse agonism at SF1 nuclear receptor – cell-based, luminescence, high throughput, counter-screen for LRH-1 inverse agonist project (AID 651614; in the data active means inhibition above about 44%;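 further: cells cotransfected with StAR promoter reporter and SF1 expression vector; 0% = vehicle on cells with receptor and 100% = vehicle on cells lacking receptor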). The following applies: cell-based SF1 luciferase reporter, at 3.6 µM, hits give high values. In general terms: The purpose of a counterscreen is to sort out artefacts and off-target activity.
Sequence of Steroidogenic factor 1 (Homo sapiens) (Q13285 whole entry, looked up): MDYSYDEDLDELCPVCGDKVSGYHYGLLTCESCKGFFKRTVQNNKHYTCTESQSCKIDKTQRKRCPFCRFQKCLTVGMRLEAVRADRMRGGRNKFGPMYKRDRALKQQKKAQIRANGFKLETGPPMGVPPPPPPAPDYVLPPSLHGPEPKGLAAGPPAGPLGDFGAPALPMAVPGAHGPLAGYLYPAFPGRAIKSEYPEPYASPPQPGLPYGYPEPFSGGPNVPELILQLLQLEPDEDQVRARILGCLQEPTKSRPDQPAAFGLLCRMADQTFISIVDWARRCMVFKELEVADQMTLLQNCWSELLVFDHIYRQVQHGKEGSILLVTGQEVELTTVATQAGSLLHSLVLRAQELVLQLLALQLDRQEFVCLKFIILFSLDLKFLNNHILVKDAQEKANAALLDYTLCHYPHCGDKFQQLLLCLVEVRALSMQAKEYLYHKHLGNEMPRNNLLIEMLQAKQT

A short description of assay [4]: compounds suppressing VP16-driven luciferase signal – cell-based, luminescence, high throughput, counter-screen for LRH-1 inverse agonist project (AID 651615; in the data active means inhibition above about 33%). The following applies: Gal4-VP16 luciferase reporter cells, at 3.6 µM, hits give high values.
Assay [5] concerns transactivating tegument protein VP16 (Human herpesvirus 1). Briefly: compounds suppressing VP16-driven luciferase signal – cell-based, luminescence, single concentration, counter-screen for SRC2 inhibitor project (AID 652007; in the data active means inhibition above about 36%). The note with it: cell-based VP16 transactivation luciferase reporter, at 8.9 µM, hits give high values.
For assay [6], the target named is Nuclear receptor coactivator 2 (Homo sapiens) (UniProt Q15596). Briefly: inhibition of GAL4-SRC2 driven luciferase expression – cell-based, luminescence, HEK293, triplicate, confirmation (AID 652008).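 Further: 0% = DMSO-treated cells and 100% = Gossypol at 36 µM.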 The following applies: HEK293 GAL4-SRC2 luciferase reporter, at 8.9 µM, hits give high values.
Sequence of Nuclear receptor coactivator 2 (Homo sapiens) (Q15596 whole entry, looked up, the tested form may be a part): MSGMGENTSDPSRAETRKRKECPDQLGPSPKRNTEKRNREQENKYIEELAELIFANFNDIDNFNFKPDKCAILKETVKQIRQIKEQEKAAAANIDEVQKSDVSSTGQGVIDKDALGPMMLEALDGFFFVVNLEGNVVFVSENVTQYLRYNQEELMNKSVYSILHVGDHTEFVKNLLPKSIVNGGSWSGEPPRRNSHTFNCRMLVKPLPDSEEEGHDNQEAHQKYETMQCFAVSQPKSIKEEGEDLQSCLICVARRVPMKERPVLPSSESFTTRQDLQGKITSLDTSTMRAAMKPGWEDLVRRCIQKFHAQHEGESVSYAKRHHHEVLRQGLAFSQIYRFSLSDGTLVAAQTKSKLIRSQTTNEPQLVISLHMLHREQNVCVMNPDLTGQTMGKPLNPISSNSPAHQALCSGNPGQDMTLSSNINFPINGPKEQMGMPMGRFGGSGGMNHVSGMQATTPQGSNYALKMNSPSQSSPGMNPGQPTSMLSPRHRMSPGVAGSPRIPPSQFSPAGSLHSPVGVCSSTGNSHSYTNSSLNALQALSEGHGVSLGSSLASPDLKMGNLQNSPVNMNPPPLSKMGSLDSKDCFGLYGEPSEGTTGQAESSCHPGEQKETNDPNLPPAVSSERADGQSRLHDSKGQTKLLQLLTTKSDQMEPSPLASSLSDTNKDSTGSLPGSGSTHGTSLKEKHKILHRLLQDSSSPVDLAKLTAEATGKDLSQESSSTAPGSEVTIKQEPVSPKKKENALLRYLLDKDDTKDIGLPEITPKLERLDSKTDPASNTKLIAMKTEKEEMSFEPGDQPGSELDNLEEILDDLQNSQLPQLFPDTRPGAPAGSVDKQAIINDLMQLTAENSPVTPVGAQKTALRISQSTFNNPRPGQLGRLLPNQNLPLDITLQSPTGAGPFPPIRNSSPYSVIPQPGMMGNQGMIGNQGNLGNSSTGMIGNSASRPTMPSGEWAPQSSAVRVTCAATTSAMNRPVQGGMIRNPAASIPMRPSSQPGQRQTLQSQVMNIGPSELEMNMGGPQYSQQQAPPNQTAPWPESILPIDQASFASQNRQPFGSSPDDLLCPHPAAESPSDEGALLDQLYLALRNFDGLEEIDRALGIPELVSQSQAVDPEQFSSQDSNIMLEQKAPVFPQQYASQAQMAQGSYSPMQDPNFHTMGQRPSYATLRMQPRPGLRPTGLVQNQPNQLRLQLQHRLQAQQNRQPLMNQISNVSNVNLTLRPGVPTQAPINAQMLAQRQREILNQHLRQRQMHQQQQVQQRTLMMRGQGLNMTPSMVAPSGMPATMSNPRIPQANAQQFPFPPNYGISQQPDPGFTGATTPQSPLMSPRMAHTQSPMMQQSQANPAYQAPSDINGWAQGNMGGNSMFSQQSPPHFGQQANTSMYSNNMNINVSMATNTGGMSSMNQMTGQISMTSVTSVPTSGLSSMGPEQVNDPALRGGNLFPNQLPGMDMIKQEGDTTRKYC
Assay [7] relates to DAF-12 nuclear receptor (Heterodera glycines), GAL4-LBD fusion. Briefly: hgDAF-12 GAL4 fusion reporter activation, retest – cell-based, luminescence, HEK293, GAL4-LBD fusion, confirmation (AID 743050;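 active means mean activation over triplicate wells above the hit cutoff derived from the earlier primary screen, cut at about 11% in these data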;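 further: 0% = DMSO low control and 100% = 2 mM sodium butyrate high control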). The note with it: HEK293 GAL4-hgDAF12 luciferase reporter, agonist mode; at 6.8 µM; hits give high values.
Assay [8] deals with Oxysterols receptor LXR-beta (Homo sapiens) (UniProt P55055). Briefly: nonspecific reporter activation via LXR – cell-based, luminescence, HEK293, H. glycines campaign, counter-screen for hgDAF-12 agonist project, confirmation (AID 743051;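 active means mean activation of the triplicate above a set limit carried over from the primary screen, none filed active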). The following applies: HEK293 Gal4-LXR luciferase reporter, 24 h; at 6.8 µM; hits give high values. The gist of the method:
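System: HEK293 cells with Gal4-LXR and tk-luc reporter. Compound dosing: single nominal test compound dose of 6.8 µM. Timing: 3 h cell plating, then 24 h compound exposure at 37 °C. Detection: One-Glo luminescence after 15 min. Read-out basis: percent activation relative to median DMSO and positive-control wells. Benchmarks: DMSO low control, 0.68% final.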

The target is the same in assay [9]. Briefly: nonspecific reporter activation via LXR – cell-based, luminescence, HEK293, H. contortus campaign, counter-screen for hcDAF-12 agonist project, confirmation (AID 743027;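 active means mean percent activation of the reporter above a cutoff set as the average over tested compounds plus their standard deviation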). The following applies: HEK293 Gal4-LXR tk-luc reporter, 24 h, at 6.8 µM, hits give high values, normalized: DMSO 0%, positive control 100%. The gist of the method:
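Assay system: Gal4-LXR and tk-luc reporter transfected HEK293 cells; Compound: 6.8 µM single dose; Times: one-day compound treatment at 37 °C; Technique: One-Glo luciferase luminescence; Read-out basis: % activation relative to DMSO and positive-control wells; Benchmarks: DMSO low control, positive-control high control; Repeats: three replicates per compound.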

Assay [10] relates to Nuclear hormone receptor DAF-12 (Haemonchus contortus). Briefly: hcDAF-12 luciferase reporter activation, retest – cell-based, luminescence, HEK293, lit1-tk-luc, triplicate, confirmation (AID 743032;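 active means mean activation across triplicate tests above the threshold derived from the earlier primary screen, cut at about 5.5% in these data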;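 further: 0% = DMSO only wells and 100% = 3 µM Δ7-dafachronic acid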). The note with it: HEK293 hcDAF-12 lit1-tk-luc reporter, at 6.8 µM, hits give high values.

Each structure is given as a SMILES string. Unmarked numbers belong to inactive results. Some of the results follow. Calls of active or inactive are those of the source.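 How the source made its calls, unless noted: active means mean inhibition above 46.5%, the solvent-only control mean plus 3 SD; inactive means the rest.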

Sequence of Oxysterols receptor LXR-beta (Homo sapiens) (P55055 whole entry, looked up, the tested form may be a part): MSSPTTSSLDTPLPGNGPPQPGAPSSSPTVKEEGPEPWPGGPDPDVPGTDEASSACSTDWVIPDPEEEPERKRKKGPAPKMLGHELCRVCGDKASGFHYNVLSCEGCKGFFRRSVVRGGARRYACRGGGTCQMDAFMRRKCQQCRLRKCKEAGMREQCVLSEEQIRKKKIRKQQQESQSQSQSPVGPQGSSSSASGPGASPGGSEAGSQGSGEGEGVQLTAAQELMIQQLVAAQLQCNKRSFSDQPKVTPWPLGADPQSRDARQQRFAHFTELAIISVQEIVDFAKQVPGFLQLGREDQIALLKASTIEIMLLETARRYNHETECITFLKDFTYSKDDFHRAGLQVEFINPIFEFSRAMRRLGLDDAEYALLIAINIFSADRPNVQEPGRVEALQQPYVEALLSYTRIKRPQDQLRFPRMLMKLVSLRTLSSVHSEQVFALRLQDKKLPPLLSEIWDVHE

Consider `C[C@@H]1O[C@@H](O[C@@H]2C=C3CC[C@@H]4C(CC[C@]5(C)[C@@H](c6ccc(=O)oc6)CC[C@]45O)[C@@]3(C)CC2)[C@H](O)[C@H](O)[C@H]1O` (some centres not stated), for which the inhibition (commonly the drop in the measured response relative to a control, in per cent) in assay [1] is 97.1% (active); in assay [2] it was 111% (active); in assay [3], 98.8% (active); in assay [4], 95.6% (active); in assay [5], 67.9% (active); in assay [6], 69.7% (active).
Take `CCN1CCN(S(=O)(=O)c2ccc(Cl)c(C(=O)Nc3ccc(C(=O)N(CC)CC)cc3)c2)CC1`: the inhibition in [5] was -10.1%; in assay [6], 2.66%.
Taken in the same sequence, the figures for `COc1cc(CC(C)N)c(OC)cc1I` (configuration not stated) were -16.9% and 8.7%.
In the case of `C[C@@H]1C[C@@H]([C@H](O)CC2CC(=O)NC(=O)C2)C(=O)[C@@H](C)C1`, the inhibition in [2] was 109% (active); in assay [3] it was 97.9% (active); in assay [5] it was 48% (active); in assay [6] it was 59.3% (active).
Consider `COC(=O)C1=C(C(=O)OC)C2c3ccccc3C1c1ccccc12`, for which the inhibition was 12.3% in assay [5] and 2.05% in assay [6].
For `FC(F)(F)c1ccccc1N1CC1c1ccncc1` (configuration not stated), in that order: -14.4% and -11.4%.
As for `CC(=O)O[C@H]1C[C@@H]2OC3C=C(C)CCC3(C)[C@@]1(C)[C@@]21CO1` (some centres not stated), the inhibition was 95.6% (active) in assay [1]; 109% (active) in assay [2]; 96.8% (active) in assay [3]; 96.8% (active) in assay [4]; 79.3% (active) in [5]; 77.9% (active) in [6].
With `Cc1ccc(N2C(=O)NC(=O)C(CCc3ccccn3)(Cc3ccc(F)cc3)C2=O)cc1` (configuration not stated), the inhibition in assay [5] is -10.7%; in [6], 7.3%.
Taken in the same sequence, the figures for `Oc1ccc(-[n+]2c(-c3ccccc3)cc(-c3ccccc3)cc2-c2ccccc2)cc1` were 35.3% and 33.1%.
Regarding `O=[N+]([O-])c1ccc(N2CCCC(C(F)(F)F)C2)c2ccncc12` (configuration not stated), the inhibition in [5] was 10.6%; in assay [6], 34.3%.
For `CC(=O)OC1CC(OC2C(O)CC(OC3C(O)CC(OC4CCC5(C)C(CCC6C5CCC5(C)C(C7=CC(=O)OC7)CCC65O)C4)OC3C)OC2C)OC(C)C1OC1OC(CO)C(O)C(O)C1O` (configuration not stated), the inhibition was 94.6% (active) in assay [1]; 109% (active) in assay [2]; 96.6% (active) in assay [3]; 92.5% (active) in assay [4]; 67.4% (active) in assay [5]; 54.4% (active) in assay [6].
Regarding `O=C(N/N=C/c1c(O)n(Cc2ccccc2)c(=O)[nH]c1=O)c1ccccc1`, the activation in [7] was 1.81%; in [8] it was 0.01%.
As to `O=Cc1cn(Cc2ccc(F)cc2Cl)c2ccccc12`, the inhibition is 14.2% in [5] and 26.5% in assay [6].
Regarding `Cc1ccccc1CN1Cc2cnnn2-c2ccccc2C1C#N` (configuration not stated), the inhibition was 39.8% (active) in assay [5] and 48.8% (active) in [6].
Taken in the same sequence, the figures for `O=C(c1ccc(Cl)cc1)C1CCCN(Cc2cccc3ncccc23)C1` (configuration not stated) were 14.6% and -6.97%.
For `COC(=O)C1=C(c2ccc(-c3ccccc3)c(F)c2)C[C@@H]2CC[C@H]1N2C(=O)NCc1ccc(F)cc1`, in that order: -5.9% and 2.93%.
For `CN1C(=O)C[N+]([O-])=C(c2ccccc2)c2cc(Cl)ccc21`, in that order: 13.7% and 0.34%.
With `COc1ccc(C(=O)C2CN(C)CC2C(=O)c2ccc(OC)cc2)cc1` (configuration not stated), the activation in assay [9] is -0.19%; in [10], 0.28%.
On to `O=C1NC(=O)N(Cc2ccco2)C(=O)/C1=C/C=C/c1ccco1`, for which the inhibition is 8.52% in [5] and -57.3% in [6].

These data come from PubChem BioAssay.
